Test results taken from ChEMBL document CHEMBL3045116, “Synthesis and biological evaluation of 2-(5-substituted-1-((diethylamino)methyl)-2-oxoindolin-3-ylidene)-N-substituted-hydrazinecarbothioamides” (Med Chem Res, 2013).

How the values were obtained:
[1] = system: Respiratory syncytial virus; assay: Antiviral activity against Respiratory syncytial virus infected human HeLa cells assessed as reduction of virus-induced cytopathic effect after 3 days by colorimetric formazan-based MTS assay; format: functional, organism-based; details: 72 h
How it was run: (§1)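 Confluent cell monolayers were infected with 100 CCID50 of virus, and serial dilutions of compound were added at the time of infection.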

[2] = system: Vesicular stomatitis virus; assay: Antiviral activity against Vesicular stomatitis virus infected human HeLa cells assessed as reduction of virus-induced cytopathic effect after 3 days by colorimetric formazan-based MTS assay; format: functional, organism-based; details: 72 h; how it was run: as §1
Human alphaherpesvirus 1 [3] = assay: Antiviral activity against Human herpesvirus 1 strain KOS infected human HEL cells assessed as reduction of virus-induced cytopathic effect after 3 days by colorimetric formazan-based MTS assay; format: functional, organism-based; details: Human alphaherpesvirus 1, KOS, 72 h; how it was run: as §1
Vaccinia virus = assay: Antiviral activity against Vaccinia virus infected human HEL cells assessed as reduction of virus-induced cytopathic effect after 3 days by colorimetric formazan-based MTS assay; format: functional, organism-based; details: Orthopoxvirus vaccinia, 72 h; how it was run: as §1
Respirovirus muris = assay: Antiviral activity against Sendai virus infected African green monkey Vero cells assessed as reduction of virus-induced cytopathic effect after 3 days by colorimetric formazan-based MTS assay; format: functional, organism-based; details: 72 h
[4] = Cytotoxicity against Homo sapiens (human) HEL cells assessed as change in cellular morphology; format: cell-based
Salmonella typhi = assay: Antibacterial activity against Salmonella enterica subsp. enterica serovar Typhi assessed as growth inhibition at 50 ug/ml by cup-plate method (reference value: 8 to 10 mm); format: functional; details: read-out: DIZ
Coxsackievirus B4 [5] = assay: Antiviral activity against Human coxsackievirus B4 infected human HeLa cells assessed as reduction of virus-induced cytopathic effect after 3 days by colorimetric formazan-based MTS assay; format: functional, organism-based; details: Enterovirus B, 72 h; how it was run: as §1
CCRF-CEM = assay: Cytotoxicity against Homo sapiens (human) CEM cells assessed as growth inhibition after 72 hr by coulter counter analysis; format: functional, cell-based
How it was run: (§2)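 Cells in growth medium were allowed to proliferate with variable compound amounts at 37 °C in a humidified CO2 atmosphere. Incubation ran 48 h for L1210, 72 h for CEM and 96 h for HeLa. Cells were then counted with a Coulter counter.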

Aspergillus niger = assay: Antifungal activity against Aspergillus niger assessed as growth inhibition at 50 ug/ml by cup-plate method (reference value: 8 to 10 mm); format: functional; details: read-out: DIZ
[6] = Cytotoxicity against Chlorocebus aethiops (African green monkey) Vero cells assessed as change in cellular morphology; format: cell-based; details: chlorocebus sabaeus
Human alphaherpesvirus 2 = assay: Antiviral activity against Human herpesvirus 2 strain G infected human HEL cells assessed as reduction of virus-induced cytopathic effect after 3 days by colorimetric formazan-based MTS assay; format: functional, organism-based; details: Human alphaherpesvirus 2, strain G, 72 h; how it was run: as §1
Punta Toro virus = assay: Antiviral activity against Punta Toro virus infected in African green monkey Vero cells assessed as reduction of virus-induced cytopathic effect after 3 days by colorimetric formazan-based MTS assay; format: functional, organism-based; details: 72 h; how it was run: as §1
Influenza A virus H3N2 = assay: Antiviral activity against Influenza A virus H3N2 infected MDCK cells assessed as reduction of virus-induced cytopathic effect after 3 days by colorimetric formazan-based MTS assay; format: functional, organism-based; details: 72 h; how it was run: as §1
[7] = (§3) Cytotoxicity against Homo sapiens (human) HeLa cells assessed as change in cellular morphology; format: cell-based; details: HeLa cells
How it was run: (§4)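 Uninfected cells were exposed to compound in parallel with the antiviral cultures. The read-out is the minimum cytotoxic concentration that causes a microscopically detectable alteration of normal cell morphology.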

HeLa = assay: as §3; format: cell-based; details: hela; how it was run: as §4
Candida albicans = assay: Antifungal activity against Candida albicans assessed as growth inhibition at 50 ug/ml by cup-plate method (reference value: 8 to 10 mm); format: functional; details: read-out: DIZ
L1210 = assay: Cytotoxicity against Mus musculus (mouse) L1210 cells assessed as growth inhibition after 48 hr by coulter counter analysis; format: functional, cell-based; details: L1210, 48 h; how it was run: as §2
[8] = system: Feline infectious peritonitis virus; assay: Antiviral activity against Feline Infectious peritonitis virus infected cat CRFK cells assessed as reduction of virus-induced cytopathic effect after 3 days by colorimetric formazan-based MTS assay; format: functional, organism-based; details: Alphacoronavirus 1, CRFK, 72 h; how it was run: as §1
Proteus vulgaris = assay: Antibacterial activity against Proteus vulgaris assessed as growth inhibition at 50 ug/ml by cup-plate method (reference value: 8 to 10 mm); format: functional; details: read-out: DIZ
Bacillus subtilis = assay: Antibacterial activity against Bacillus subtilis assessed as growth inhibition at 50 ug/ml by cup-plate method (reference value: 8 to 10 mm); format: functional; details: read-out: DIZ
Felid alphaherpesvirus 1 = assay: Antiviral activity against Felid herpesvirus 1 infected cat CRFK cells assessed as reduction of virus-induced cytopathic effect after 3 days by colorimetric formazan-based MTS assay; format: functional, organism-based; details: Felid alphaherpesvirus 1, CRFK, 72 h
How it was run: (§5)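 Cells grown to confluency in 96-well plates ([…], Vero for lines 9–10) were infected with 100 CCID50 of virus, and serial compound dilutions were added at infection. Plates were incubated at 37 °C for 3 days, until complete CPE appeared in untreated virus controls.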

[9] = system: Vesicular stomatitis virus; assay: Antiviral activity against Vesicular stomatitis virus infected human HEL cells assessed as reduction of virus-induced cytopathic effect after 3 days by colorimetric formazan-based MTS assay; format: functional, organism-based; details: 72 h; how it was run: as §1
Klebsiella pneumoniae = assay: Antibacterial activity against Klebsiella pneumoniae assessed as growth inhibition at 50 ug/ml by cup-plate method (reference value: 8 to 10 mm); format: functional; details: read-out: DIZ
Staphylococcus aureus = assay: Antibacterial activity against Staphylococcus aureus assessed as growth inhibition at 50 ug/ml by cup-plate method (reference value: 8 to 10 mm); format: functional; details: read-out: DIZ
Influenza B virus = assay: Antiviral activity against Influenza B virus infected in MDCK cells assessed as reduction of virus-induced cytopathic effect after 3 days by colorimetric formazan-based MTS assay; format: functional, organism-based; details: 72 h; how it was run: as §1
Human alphaherpesvirus 1 [10] = assay: Antiviral activity against acyclovir-resistant thymidine kinase negative Human herpesvirus 1 strain KOS infected human HEL cells assessed as reduction of virus-induced cytopathic effect after 3 days by colorimetric formazan-based MTS assay; format: functional, organism-based; details: Human alphaherpesvirus 1, KOS, 72 h; how it was run: as §1
[11] = Cytotoxicity against Felis catus (cat) CRFK cells assessed as change in cellular morphology; format: cell-based; details: crfk; how it was run: as §4
[12] = (§6) Cytotoxicity against MDCK cells assessed as change in cellular morphology; format: cell-based, Canis lupus familiaris; details: dog, MDCK cells; how it was run: as §4
MDCK = assay: as §6; format: cell-based, Canis lupus familiaris; details: dog, mdck; how it was run: as §4
Escherichia coli = assay: Antibacterial activity against Escherichia coli assessed as growth inhibition at 50 ug/ml by cup-plate method (reference value: 8 to 10 mm); format: functional; details: read-out: DIZ
[13] = Inhibition of beta lactamase assessed as time for decolorization of iodine (reference value: 79.5 secs)
Influenza A virus = assay: Antiviral activity against Unidentified Influenza A virus (H1N1) infected MDCK cells assessed as reduction of virus-induced cytopathic effect after 3 days by colorimetric formazan-based MTS assay; format: functional, organism-based; details: 72 h; how it was run: as §1
Human respirovirus 3 = assay: Antiviral activity against Human parainfluenza virus 3 infected African green monkey Vero cells assessed as reduction of virus-induced cytopathic effect after 3 days by colorimetric formazan-based MTS assay; format: functional, organism-based; details: Human respirovirus 3, Vero, 72 h; how it was run: as §5
Coxsackievirus B4 [14] = assay: Antiviral activity against Human coxsackievirus B4 infected African green monkey Vero cells assessed as reduction of virus-induced cytopathic effect after 3 days by colorimetric formazan-based MTS assay; format: functional, organism-based; details: Enterovirus B, 72 h; how it was run: as §1
[15] = system: Mammalian orthoreovirus 1; assay: Antiviral activity against Mammalian orthoreovirus 1 infected African green monkey Vero cells assessed as reduction of virus-induced cytopathic effect after 3 days by colorimetric formazan-based MTS assay; format: functional, organism-based; details: Mammalian orthoreovirus 1, Vero, 72 h; how it was run: as §5
[16] = Inhibition of beta lactamase assessed as increase in time taken for iodine decolorization relative to control; set-up: concentration or dose not given beside the values; details: concentration not given here

## CCN(CC)CN1C(=O)/C(=N/NC(N)=S)c2ccccc21
[1]
  EC50: > 100 µM
[2]
  EC50: > 100 µM
Human alphaherpesvirus 1 [3]
  EC50: > 100 µM
Vaccinia virus
  EC50: > 100 µM
Respirovirus muris
  EC50: > 100 µM
[4]
  MCC: > 100 µM
Salmonella typhi
  zone of inhibition at 50 µg/mL: 11 mm
Coxsackievirus B4 [5]
  EC50: > 100 µM
CCRF-CEM
  IC50: 164 µM
Aspergillus niger
  zone of inhibition at 50 µg/mL: 11 mm
[6]
  MCC: > 100 µM
Human alphaherpesvirus 2
  EC50: > 100 µM
Punta Toro virus
  EC50: > 100 µM
Influenza A virus H3N2
  EC50: > 20 µM
[7]
  MCC: > 100 µM
HeLa
  CC50: > 100 µM
Candida albicans
  zone of inhibition at 50 µg/mL: 11 mm
L1210
  IC50: 121 µM
[8]
  EC50: > 20 µM
Proteus vulgaris
  zone of inhibition at 50 µg/mL: 11 mm
Bacillus subtilis
  zone of inhibition at 50 µg/mL: 11 mm
Felid alphaherpesvirus 1
  EC50: > 20 µM
[9]
  EC50: > 100 µM
Klebsiella pneumoniae
  zone of inhibition at 50 µg/mL: 11 mm
Staphylococcus aureus
  zone of inhibition at 50 µg/mL: 11 mm
Influenza B virus
  EC50: > 20 µM
Human alphaherpesvirus 1 [10]
  EC50: > 100 µM
[11]
  CC50: 73.8 µM
[12]
  MCC: 100 µM
MDCK
  CC50: 85.8 µM
Escherichia coli
  zone of inhibition at 50 µg/mL: 11 mm
[13]
  TIME: 0.0357 h
Influenza A virus
  EC50: > 20 µM
Human respirovirus 3
  EC50: > 100 µM
Coxsackievirus B4 [14]
  EC50: > 100 µM
[15]
  EC50: > 100 µM
[16]
  inhibition: 38.2%

## CCN(CC)CN1C(=O)/C(=N/NC(=S)Nc2ccccc2)c2cc(Cl)ccc21
[1]
  EC50: > 20 µM
[2]
  EC50: > 20 µM
Human alphaherpesvirus 1 [3]
  EC50: > 20 µM
Vaccinia virus
  EC50: > 20 µM
Respirovirus muris
  EC50: > 20 µM
[4]
  MCC: 100 µM
Salmonella typhi
  zone of inhibition at 50 µg/mL: 11 mm
Coxsackievirus B4 [5]
  EC50: > 20 µM
CCRF-CEM
  IC50: 40 µM
Aspergillus niger
  zone of inhibition at 50 µg/mL: 11 mm
[6]
  MCC: 100 µM
Human alphaherpesvirus 2
  EC50: > 20 µM
Punta Toro virus
  EC50: > 20 µM
Influenza A virus H3N2
  EC50: > 0.8 µM
[7]
  MCC: ≥ 20 µM
HeLa
  CC50: 13.5 µM
Candida albicans
  zone of inhibition at 50 µg/mL: 21 mm
L1210
  IC50: 49 µM
[8]
  EC50: > 4 µM
Proteus vulgaris
  zone of inhibition at 50 µg/mL: 21 mm
Bacillus subtilis
  zone of inhibition at 50 µg/mL: 11 mm
Felid alphaherpesvirus 1
  EC50: > 4 µM
[9]
  EC50: > 20 µM
Klebsiella pneumoniae
  zone of inhibition at 50 µg/mL: 11 mm
Staphylococcus aureus
  zone of inhibition at 50 µg/mL: 11 mm
Influenza B virus
  EC50: > 0.8 µM
Human alphaherpesvirus 1 [10]
  EC50: > 20 µM
[11]
  CC50: 6.9 µM
[12]
  MCC: ≥ 0.8 µM
MDCK
  CC50: 3 µM
Escherichia coli
  zone of inhibition at 50 µg/mL: 11 mm
[13]
  TIME: 0.0434 h
Influenza A virus
  EC50: > 0.8 µM
Human respirovirus 3
  EC50: > 20 µM
Coxsackievirus B4 [14]
  EC50: > 20 µM
[15]
  EC50: > 20 µM
[16]
  inhibition: 49.2%
